Laboratory results from the RNAGym collection of RNA variant scans (doi:10.1126/science.aae0568).
This sample holds only a part of the variants without activity.

B1: tRNA (parent)
chain: GUUCCGUUGGCGUAAUGGUAACGCGUCUCCCUCCUAAGGAGAAGACUGCGGGUUCGAGUCCCGUACGGAACG

Variants of: B1
Assay: yeast fitness relative to wild type (ratio to wild type); higher = fitter; tRNA-Arg(CCU), competitive growth, 37 C, YPD
How it was run: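 A pool of Saccharomyces cerevisiae strains, each with a tRNA-Arg(CCU) gene variant at the native genomic locus, was competed in YPD at 37°C for 24 hours across six parallel replicates. The variants had been chemically synthesised at a 3% per-site mutation rate over 69 sites, and gene amplicons before and after competition were read by 100-nucleotide paired-end sequencing. Darwinian fitness relative to wild type rested on changes in genotype frequencies. Genotypes required ≥ 100 starting reads, and estimates < 0.5 were set to 0.5.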

| Variant | yeast fitness |
| --- | --- |
| U3A C4A G18C C34U A36G G63C | ≤ 0.5 |
| C5G U47A G58A | 0.567 |
| C5A C46G C49A G67C | ≤ 0.5 |
| G17C C24A U47A | ≤ 0.5 |
| A15C G17A A42U | ≤ 0.5 |
| C22G C29G G44C G56A A57G | 0.515 |
| C11G C49A | 0.522 |
| U8A U54C | 0.657 |
| A20C C30U C46A C62G A65G | 0.534 |
| C5G C29U C31G G44C | 0.556 |
| C60A A65U A70U | 0.53 |
| U2A G48A | 0.978 |
| U28A C34U A40U A45U C66U | ≤ 0.5 |
| A20C U26A C61A A65U | 0.555 |
| A14U C29U C30A A45C | ≤ 0.5 |
| G25C C29G A43G | ≤ 0.5 |
| U16A A37U | 0.739 |
| C5U G10A G12A U53A | ≤ 0.5 |
| G23A C24U A37C G41C U54C U64C | ≤ 0.5 |
| C34U A36U G52C A69U | ≤ 0.5 |
| C46U C49G | 0.997 |
| U3A C49U | 0.954 |
| A15G A42G G48A | 0.774 |
| G10C A65G | 0.719 |

| Variant | yeast fitness |
| --- | --- |
| U7A A14G A65C | 0.662 |
| C5G C34G C61A | ≤ 0.5 |
| U3A U13C C29A A43G G67C | 0.595 |
| C33G C61A C62U | ≤ 0.5 |
| G23A A42G C61U | ≤ 0.5 |
| U7G A70G | 0.993 |
| U3A G25A G58C C66U | 0.596 |
| A40U A42G | 0.983 |
| C5A U35C G44A G48C C55G | ≤ 0.5 |
| G6A U13A A14G G41C | ≤ 0.5 |
| A15C C46U A57G C66A | ≤ 0.5 |
| C5U A20G U35C A37G | ≤ 0.5 |
| C4A C46A G67A | 0.73 |
| U16A C22U U26C G67A | ≤ 0.5 |
| U28C A45U | 0.985 |
| A15C G17C C31A G44C | ≤ 0.5 |
| A15U C22U A70C | ≤ 0.5 |
| U2G A45U C66U | 0.555 |
| C31G G50C G58C | 0.571 |
| U32C A70C | 0.991 |
| U2C C27A C60G | ≤ 0.5 |
| G12U C30G | ≤ 0.5 |
| U16C A40U G52A C55A G56C | ≤ 0.5 |
| G6A C30G G67C | ≤ 0.5 |

| Variant | yeast fitness |
| --- | --- |
| C31U G48C C55A C60G A69G | ≤ 0.5 |
| C11G G25A A37U | 0.573 |
| G10A A36U G38A A65C | ≤ 0.5 |
| C4U C27A C31U C60G | ≤ 0.5 |
| A20G A21G C34G C61U A70C | ≤ 0.5 |
| A14U A21G A43U G58C | ≤ 0.5 |
| G18C G25C U28G A42G U47C C49U A57U | ≤ 0.5 |
| C34G A42C | 0.573 |
| C34A A37C C49A | 0.522 |
| A15U U19A G41C C55G C66G | ≤ 0.5 |
| C5G G17A A20C | ≤ 0.5 |
| G6C U35C | 0.866 |
| U28G A43G | 0.643 |
| U3G U47G C60G | 0.503 |
| G58A G67A | 0.851 |
| C22U C27U A70C | 0.599 |
| A20G C24G C33A A36U | ≤ 0.5 |
| A36C C49A U54C U64C | ≤ 0.5 |
| U28G A36G A65U | ≤ 0.5 |
| C33U G41A C49U C61G | ≤ 0.5 |
| A21U C34A G50C | 0.535 |
| A37C C46G C60A C66U | ≤ 0.5 |
| A20G C30A C31U A45C C55G | ≤ 0.5 |
| A14U A43U U59A | ≤ 0.5 |

| Variant | yeast fitness |
| --- | --- |
| U13A C31G | 1.05 |
| C49G U53C | 0.723 |
| U13A C22G G25C C27U C30G | ≤ 0.5 |
| U2A G17C C46U U59A | ≤ 0.5 |
| U7G A14U C30A | ≤ 0.5 |
| G41C C55A | 0.617 |
| C5A A14C U26A C34U C55G | ≤ 0.5 |
| U2A C24G A37C G56C | ≤ 0.5 |
| A14G C55G | 0.583 |
| G23U C49U C55A C66U | ≤ 0.5 |
| G56A | 1.03 |
| G17A C60G | 0.586 |
| C24U A36C A45U | 0.513 |
| C62G G68C A70G | ≤ 0.5 |
| C5G U53G C60A | ≤ 0.5 |
| A43C G44A | 1.01 |
| U7C C29G C49U | 0.712 |
| C11A U32A | ≤ 0.5 |
| C4G C31U C55A | ≤ 0.5 |
| C5G C34A C49U | ≤ 0.5 |
| C46U C55A | 0.587 |
| C30A C62G A70U | 0.547 |
| C5U A14U G41C | ≤ 0.5 |
| C11U G41A G58A | 0.768 |

| Variant | yeast fitness |
| --- | --- |
| C24U C34U C61U | 0.545 |
| U32G A40C | 0.692 |
| G6C C30G | 0.592 |
| U2A A14C C30U C34G G58C | ≤ 0.5 |
| C24G C33G G51A U53A G56A G67C | 0.541 |
| C27G A45C C55G G58C | ≤ 0.5 |
| C29G C34G | 0.563 |
| G9C A21U U54A A70G | ≤ 0.5 |
| U7C A37G A42C C49G C61U G63A | ≤ 0.5 |
| G10A U32C A57G | ≤ 0.5 |
| A14C G25A | 0.889 |
| A14G C24U C30U C60A | ≤ 0.5 |
| G10A G44A C66U | 0.534 |
| G17C A21G U59G A65C | ≤ 0.5 |
| U7A A20G C31U A57G A70C | ≤ 0.5 |
| C27U A45C | 0.947 |
| U7A C46A C66A | ≤ 0.5 |
| C24A C29A A40U A43G C49G | ≤ 0.5 |
| A15G A21C U32C U64A | ≤ 0.5 |
| U16A G39A G48A G63A A65C | ≤ 0.5 |
| C5A A14C A21U C34U G38C | ≤ 0.5 |
| U26A U28A C30G | 0.584 |
| A20G U47C U54G C66G | ≤ 0.5 |
| G10C C46A C55U | 0.603 |

| Variant | yeast fitness |
| --- | --- |
| U16G G44A C62U | 0.652 |
| G9C C24U C30G G51A C60U G67A | 0.543 |
| A15U | 0.885 |
| U26C A57G | 0.984 |
| U19C G44C G58A A65G | 0.987 |
| G39C A43G G48C G50A | ≤ 0.5 |
| U7A G38A A42U G51A U53G C60G | ≤ 0.5 |
| C11A A43G G58C C62U | ≤ 0.5 |
| C22U A36U | 0.591 |
| G17A C31U A42C | 0.582 |
| G10U C24G A45G | ≤ 0.5 |
| C46U C61U G67A | 0.535 |
| G9A C24G C29G G39C C55A | ≤ 0.5 |
| C5G G50A A65G | 0.587 |
| A36U A40U A45G G58C | 0.565 |
| A37C A70C | 0.968 |
| A14U A37U C61A A65U | ≤ 0.5 |
| G17A C31U G52A | ≤ 0.5 |
| U8G G51A | ≤ 0.5 |
| C34U G67A | 0.744 |
| U7A C34A G56C A65G | ≤ 0.5 |
| U13C C31U U47G | 0.562 |
| A37U G50A A69U | 0.805 |
| C31A A65U | 0.725 |

| Variant | yeast fitness |
| --- | --- |
| C4U G9C G18A U26G A45C | ≤ 0.5 |
| A14U C24G G41A G44A U53A G63A C66U | ≤ 0.5 |
| G17A C24U C29G | 0.533 |
| U13C C29A C33A U35C G51A | ≤ 0.5 |
| A14U G23U | 0.59 |
| U7A C22U C66G G68C | ≤ 0.5 |
| A21U A36U G58A | ≤ 0.5 |
| C11G G52C U54C A57U | ≤ 0.5 |
| G38A C55G | 0.564 |
| A14U G41A | 0.674 |
| A14U A42C | 0.639 |
| C4U G12A C46U | 0.728 |
| A20U C22U C33A C66A | ≤ 0.5 |
| C5U A21G C27U G41A | ≤ 0.5 |
| U3C G18C C31G C34G | ≤ 0.5 |
| U3A G6C A37U G58A | 0.524 |
| U13G U26A | 0.987 |
| G63C | 0.812 |
| C4U A40G A65U | 0.596 |
| A14C A36U G38A A65C | ≤ 0.5 |
| C11G A15G C33G A37G U54A | ≤ 0.5 |
| A40G G44A U47C | 0.571 |
| C27U G58A A70G | 0.753 |
